VIM-2 inhibitor = VIM-2 metallo-beta-lactamase inhibitors, primary screen, biochemical, epi-absorbance readout, Pseudomonas aeruginosa enzyme; purified VIM-2, nitrocefin hydrolysis, epi-absorbance fluorescence; inhibition, % at 5.6 µM; actives 0.89% (n = 290,000); AID 1527, 2009;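 active = inhibition above the mean of all tested compounds plus 3 SD, cutoff set per screening run, cut at about 7.5% in these data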;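 note: red hydrolysis product quenches plate fluorescence so inhibitors raise well fluorescence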
GLD-1 RNA inh = GLD-1/TGE RNA complex disruptors, primary screen, biochemical, fluorescence polarization | inhibition, % at 5.96 µM | actives 0.44% (n = 320,000) | purified GLD-1 + fluorescein TGE RNA;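 active = percent inhibition above a per-plate cutoff, the plate mean of test compounds plus 3 SD, cut at about 30% in these data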
MEX-5 binding = MEX-5 zinc finger RNA-binding disruptors – biochemical, C. elegans, fluorescence polarization, MLPCN library, primary screen; Zinc finger protein mex-5 (Caenorhabditis elegans), Q9XUB2; MEX-5/FITC-TCR2 RNA binding; stronger effect = lower value; activity score (negative = inhibition of binding), % at 10 µM; actives 0.38% (n = 300,000); AID 1832, 2009;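 active = inhibition past about -25% in most replicates, and total fluorescence under double the plate's negative control median, limit read from the data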
Target sequence (Q9XUB2 whole entry, looked up): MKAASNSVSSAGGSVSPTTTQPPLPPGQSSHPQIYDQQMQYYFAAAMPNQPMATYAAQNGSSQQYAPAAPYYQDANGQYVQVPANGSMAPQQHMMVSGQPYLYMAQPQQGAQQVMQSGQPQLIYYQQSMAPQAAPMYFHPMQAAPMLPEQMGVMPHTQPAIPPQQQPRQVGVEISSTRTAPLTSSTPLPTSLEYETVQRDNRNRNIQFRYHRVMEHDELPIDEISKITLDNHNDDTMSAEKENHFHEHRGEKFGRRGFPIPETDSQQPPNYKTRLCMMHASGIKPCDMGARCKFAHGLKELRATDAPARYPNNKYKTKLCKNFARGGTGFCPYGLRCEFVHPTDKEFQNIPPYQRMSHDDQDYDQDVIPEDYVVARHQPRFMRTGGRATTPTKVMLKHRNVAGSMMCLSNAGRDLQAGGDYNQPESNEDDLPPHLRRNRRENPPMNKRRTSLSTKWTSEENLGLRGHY
EBV gp42 inh = Epstein-Barr virus gp42 inhibitors, primary screen, biochemical, uHTS, fluorescence polarization; Glycoprotein 42 (Epstein-Barr virus (strain AG876)), Q1HVG2; inhibition, % (tested at 21.74 µM); Fluorescence polarization binding assay, mP read-out; AID 1085, 2008; actives 0.42% (n = 220,000); in the data active = inhibition above about 50%
BCLXL inh = inhibitors of human Bcl-xL, primary screen, biochemical, fluorescence polarization, HTS; GST-Bcl-xL / FITC-Bim BH3 peptide fluorescence polarization; inhibition, % at 10.9 µM; actives 0.7% (n = 320,000); AID 2129, 2009;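 active = inhibition above the mean of all tested compounds plus 3 SD, cutoff set per campaign, cut at about 30% in these data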;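 note: inhibitors lower millipolarization by displacing the labeled peptide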
Target sequence (Q07817 whole entry, looked up): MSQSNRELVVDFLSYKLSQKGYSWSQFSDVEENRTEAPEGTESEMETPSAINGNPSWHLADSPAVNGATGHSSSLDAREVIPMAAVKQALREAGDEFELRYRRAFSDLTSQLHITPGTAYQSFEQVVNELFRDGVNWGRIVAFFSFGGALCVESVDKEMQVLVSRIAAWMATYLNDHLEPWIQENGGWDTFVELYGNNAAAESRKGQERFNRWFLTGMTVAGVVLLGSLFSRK
IMP-1 inh = IMP-1 metallo-beta-lactamase inhibitors, primary screen, biochemical, epi-absorbance readout, Pseudomonas aeruginosa enzyme | actives 0.45% (n = 290,000) | metallo-beta-lactamase IMP-1 (Pseudomonas aeruginosa) | inhibition, % at 5.6 µM | purified IMP-1, nitrocefin hydrolysis, epi-absorbance fluorescence;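 active = inhibition above the mean plus 3 SD of all compounds in the same screening run, cut at about 4.5% in these data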
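Assay system: purified recombinant IMP-1 beta-lactamase. Input: IMP-1 0.2 nM before substrate addition. Buffer or medium: Zinc- and detergent-supplemented HEPES buffer, pH 7.1. Schedule: 25 °C, 15 min preincubation, 25 min reaction. Signal: Epi-absorbance fluorescence, 480 nm excitation, 530 nm emission. Evaluation: percent inhibition from optical density relative to buffer-blank wells.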
Numbers stand for hits. Sampled rows, rich in hits. Any-hit rate of the full collection: about 2.2%.

Results for C=CCN=C(NC#N)SCC(=O)NC(C)(C)C ?
VIM-2 inhibitor: inactive; GLD-1 RNA inh: inactive; MEX-5 binding: inactive; EBV gp42 inh: inactive; BCLXL inh: inactive; IMP-1 inh: 5.4

What do the screens show for `CCCCN(C(=O)c1cccc(-n2cccc2)c1)c1c(N)n(Cc2ccccc2)c(=O)[nH]c1=O`?
GLD-1 RNA inh: inactive; MEX-5 binding: inactive; BCLXL inh: inactive

Results for O=c1c(/C=N/Nc2ccccc2)c(Sc2nnnn2-c2ccccc2)nc2ccccn12 ?
VIM-2 inhibitor: inactive; EBV gp42 inh: 152; IMP-1 inh: inactive

What do the screens show for `Cc1ccc(S(=O)(=O)CCSc2nc(C)cc(C(F)(F)F)c2C#N)cc1`?
VIM-2 inhibitor: inactive; GLD-1 RNA inh: inactive; MEX-5 binding: -54; EBV gp42 inh: inactive; BCLXL inh: inactive; IMP-1 inh: inactive

Results for CCOc1ccc(C2C(C(=O)/C=C/c3ccco3)=C(O)C(=O)N2CCN2CCOCC2)cc1OC (stereo not drawn) ?
VIM-2 inhibitor: inactive; GLD-1 RNA inh: inactive; MEX-5 binding: inactive; EBV gp42 inh: inactive; BCLXL inh: 33.8; IMP-1 inh: inactive

Results for O=S(=O)(Nc1ccc(O)c2ccccc12)c1ccc(Br)cc1 ?
VIM-2 inhibitor: inactive; GLD-1 RNA inh: inactive; MEX-5 binding: -27; BCLXL inh: inactive; IMP-1 inh: inactive

What do the screens show for `O=C(OCc1nnc(-c2ccc(Cl)cc2)o1)c1ccc(=O)n(Cc2ccccc2)n1`?
VIM-2 inhibitor: inactive; GLD-1 RNA inh: inactive; MEX-5 binding: inactive; EBV gp42 inh: inactive; BCLXL inh: inactive; IMP-1 inh: 4.8

How did CCC(=O)Nc1cccc2c1C(=O)N(C)C2=O do in these assays?
VIM-2 inhibitor: inactive; GLD-1 RNA inh: inactive; MEX-5 binding: inactive; EBV gp42 inh: inactive; BCLXL inh: inactive; IMP-1 inh: inactive

What do the screens show for `O=[N+]([O-])c1cc([N+](=O)[O-])c2cc(-c3cccnc3)[nH]c2c1`?
GLD-1 RNA inh: inactive; MEX-5 binding: inactive; BCLXL inh: 36

Results for O=C1N=C(N2CCOCC2)S/C1=C\c1ccc(-c2ccccc2Cl)o1 ?
VIM-2 inhibitor: inactive; GLD-1 RNA inh: inactive; MEX-5 binding: inconclusive; EBV gp42 inh: inactive; BCLXL inh: 40; IMP-1 inh: inactive

What do the screens show for `COc1ccc2oc(C(=O)OCC(=O)N(C)CC(=O)Nc3ccc(F)cc3)c(C)c2c1`?
GLD-1 RNA inh: inactive; MEX-5 binding: inactive; BCLXL inh: inactive

How did O=C(CCN1C(=O)NC2(CCCC2)C1=O)Nc1cccc(S(=O)(=O)N2CCOCC2)c1 do in these assays?
GLD-1 RNA inh: inactive; BCLXL inh: inactive

Results for COc1ccc(-c2nc3ccc(N4CCN(C)CC4)cc3c(=O)[nH]2)cc1 ?
VIM-2 inhibitor: 8.1; GLD-1 RNA inh: inactive; MEX-5 binding: inactive; EBV gp42 inh: inactive; BCLXL inh: inactive; IMP-1 inh: inactive

What do the screens show for `O=C(COC(=O)c1ncc(Cl)c(Cl)c1Cl)Nc1cccnc1Cl`?
GLD-1 RNA inh: inactive; MEX-5 binding: inactive; BCLXL inh: inactive

How did O=C(C(NS(=O)(=O)c1cccs1)c1ccccc1)N1CCN(c2ccccc2)CC1 (stereo not drawn) do in these assays?
VIM-2 inhibitor: inactive; GLD-1 RNA inh: inactive; MEX-5 binding: inactive; EBV gp42 inh: inactive; BCLXL inh: 31.0; IMP-1 inh: inactive

How did CCOc1ccc(Nc2cc(C)c3ccccc3n2)cc1 do in these assays?
VIM-2 inhibitor: inactive; GLD-1 RNA inh: inactive; MEX-5 binding: inactive; BCLXL inh: inactive; IMP-1 inh: inactive

How did COc1ccc(OC)c(NC(=O)CSc2nncc3ccc(OC)c(OC)c23)c1 do in these assays?
VIM-2 inhibitor: inactive; GLD-1 RNA inh: inactive; MEX-5 binding: inactive; EBV gp42 inh: inactive; BCLXL inh: inactive; IMP-1 inh: inactive

How did Cc1ncc(CO)c2c1Oc1nc(-c3ccccc3)nc(SCC(=O)N(C)c3ccccc3)c1C2 do in these assays?
VIM-2 inhibitor: inactive; GLD-1 RNA inh: inactive; MEX-5 binding: inactive; BCLXL inh: inactive; IMP-1 inh: 7.9

Results for Cn1nc(C(=O)OCC(=O)Nc2ccccc2OC(F)F)c2ccccc2c1=O ?
GLD-1 RNA inh: inactive

How did C[C@@H]1CN(c2c(F)c(N)c3c(=O)c(C(=O)O)cn(C4CC4)c3c2F)C[C@H](C)N1 do in these assays?
VIM-2 inhibitor: 8.4; EBV gp42 inh: inactive; IMP-1 inh: inactive

Results for C=C(C)CSc1nc2sc3c(c2c(=O)n1-c1ccc(OC)cc1)CCN(C)C3 ?
VIM-2 inhibitor: inactive; MEX-5 binding: inactive; IMP-1 inh: inactive

What do the screens show for `CCN1CCN(c2nc3ccccc3n3cnnc23)CC1`?
VIM-2 inhibitor: inactive; GLD-1 RNA inh: inactive; MEX-5 binding: inactive; EBV gp42 inh: inactive; BCLXL inh: inactive; IMP-1 inh: inactive

What do the screens show for `CN1CCC(N(C)C(=O)c2cc(-c3ccccc3Cl)nc3ccccc23)CC1`?
GLD-1 RNA inh: inactive; BCLXL inh: inactive

Results for COc1ccc(N=Cc2nc(-c3ccccc3)oc2OC(=O)c2ccccc2)cc1 ?
VIM-2 inhibitor: inactive; GLD-1 RNA inh: inactive; MEX-5 binding: inactive; EBV gp42 inh: inactive; BCLXL inh: inactive; IMP-1 inh: inactive

Results for C=CCN(C(=O)CCc1ccccc1OC)c1nc(-c2ccc(S(C)(=O)=O)cc2)cs1 ?
VIM-2 inhibitor: inactive; GLD-1 RNA inh: inactive; MEX-5 binding: inactive; BCLXL inh: inactive; IMP-1 inh: 4.6

Results for S=C(Nc1ccc2nsnc2c1)N1CCCCCC1 ?
VIM-2 inhibitor: inactive; GLD-1 RNA inh: inactive; MEX-5 binding: inactive; EBV gp42 inh: inactive; BCLXL inh: 32.3; IMP-1 inh: inactive

Results for COc1ccc(OC)c(C=Nc2ccccc2-c2nc3ccccc3[nH]2)c1 ?
VIM-2 inhibitor: inactive; GLD-1 RNA inh: inactive; MEX-5 binding: inactive; EBV gp42 inh: inactive; BCLXL inh: inactive; IMP-1 inh: inactive

Results for CCOC(=O)C1C(=O)C=C(/C=C/c2ccc(N(C)C)cc2)CC1c1ccccc1 (stereo not drawn) ?
VIM-2 inhibitor: inactive; GLD-1 RNA inh: inactive; MEX-5 binding: inconclusive; EBV gp42 inh: 103.2; BCLXL inh: inactive; IMP-1 inh: inactive

What do the screens show for `COc1ccc2c(c1)C(=O)Cc1ccccc1O2`?
GLD-1 RNA inh: inactive; BCLXL inh: inactive

Assay outcomes from PubChem.
